Rows were chosen to be rich in hits. Some 5.7% of all compounds tested hit in one or more screens of this group.
Calb FLC – C. albicans growth modulation with fluconazole; C. albicans CaCi-2 (fluconazole-resistant clinical isolate) + fluconazole, Alamar Blue growth, 48 h; growth inhibition, % (concentration not given with the values); 300,000 tested, 0.57% active; AID 1979;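 active means growth inhibition above about 58% in most replicates, limit read from the data, passing the limit was not always enough; inconclusive means exactly half the replicates above a set limit; inactive means most replicates below a set limit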;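 further: all wells also contain fluconazole at 8 µg/ml as a sub-toxic cotreatment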
SKKanGAS inh – blocks kanamycin growth of S. pyogenes SKKanGAS strain. inhibition, % at 7.5 µM. BacTiter-Glo, 6 h. 300,000 tested, 1.3% active;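 active means mean replicate score, as percent of positive control median, at least 50; inconclusive means mean below 50 but one replicate at or above 50; inactive means mean and every replicate below 50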;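 further: strain carries kanamycin resistance gene driven by streptokinase promoter and grows in 40 µg/ml kanamycin; loss of luminescence reflects streptokinase promoter inhibition or plain growth inhibition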
T cruzi inh – T. cruzi replication inhibition | 300,000 tested, 1.4% active | T. cruzi beta-gal in NIH3T3, luminescence, 90 h | inhibition, % (concentration not given with the values);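 active means mean inhibition across valid replicates above about 55%, limit read from the data; inconclusive means mean below that limit but half or more replicates reach it; inactive means mean below it, under half of replicates reach it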;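 further: signal also drops with host cell toxicity which is not excluded here; higher percent means less beta-gal luminescence so fewer parasites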
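System: mouse NIH/3T3 fibroblasts infected with β-gal-expressing T. cruzi Tulahuen C4 / Input: NIH/3T3 cells, 5,000 per well / Buffer or medium: Low-serum DMEM with 2% FBS / Probe or stimulus: 5000 reporter trypomastigotes per well / Schedule: ≥90 h infection period, 3 h prior cell attachment / Measured by: GalScreen luminescence, 60 min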
Mdm2 MdmX PPI – inhibitors of human Mdm2/MdmX interaction. inhibition, % at 8 µM. SaOS-2 split-luciferase Mdm2/MdmX complementation, luminescence. 330,000 tested, 3% active. O15151+Q00987;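 active means inhibition of at least 50% at 8 µM in the primary screen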
Beta cell apopt – beta cell apoptosis inhibition; AID 435005; 300,000 tested, 0.8% active; protection from apoptosis, % (concentration not given with the values); INS-1E cytokine-induced death, ATP luminescence, 48 h; percent of positive-control rescue, neutral wells zero;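 active means Every replicate reaches about 75%, or at least half do and their mean reaches it too, limit read from the data; inconclusive means At least half of replicates reach the limit but their mean does not; inactive means Under half of replicates reach the limit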;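 further: higher means more ATP so stronger rescue from cytokine killing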
CSC inhib – cancer stem cell inhibition; cancer stem cell-like cells viability, luminescence; inhibition, % at 7.5 µM; 300,000 tested, 1.1% active; in the data active means inhibition above about 75%; inconclusive means no clear call, values can overlap the other calls; tested in HMLE shEcad cells
A number is an active result; – = inactive; ? = inconclusive; · = not tested or not shown.

SMILES | Calb FLC | SKKanGAS inh | T cruzi inh | Mdm2 MdmX PPI | Beta cell apopt | CSC inhib
Oc1ccc(F)cc1-c1cc(-c2ccc3c(c2)OCCO3)n[nH]1 | – | 56 | – | – | – | –
O=C(NCc1cccnc1)c1ccc(-c2ccc(Cl)cc2)o1 | – | – | – | – | – | –
O=C(N/N=C/c1ccc([N+](=O)[O-])o1)C(O)c1ccccc1 (configuration not stated) | – | – | 76 | – | · | –
Oc1[nH]c2ccc(Br)cc2c1N=Nc1ccc(C(F)(F)F)cn1 | – | – | 75 | – | – | –
CCOC(=O)c1sc(NC(=O)CCN2CCN(C)CC2)c(C(=O)OCC)c1C | – | – | – | – | – | –
O=C1C(NS(=O)(=O)c2cccs2)=C(N2CCN(c3cccc(C(F)(F)F)c3)CC2)C(=O)c2ccccc21 | – | 55 | – | – | – | –
Cc1ccc(Cl)c(OCC(=O)Nc2ccc(S(=O)(=O)NC3=NCCCCC3)cc2)c1 | – | – | – | – | – | ·
CCN1CCN(c2ccc(NC(=O)c3ccc(Cl)c(S(=O)(=O)N4CCCC4)c3)cc2)CC1 | · | · | · | – | · | ·
Cc1cc2[nH]c(=O)c(=O)[nH]c2cc1S(=O)(=O)N1CCN(c2ccccc2F)CC1 | 81 | – | – | – | – | –
O=S(=O)(Nc1cccc(-n2cnnn2)c1)c1ccc(F)cc1 | · | · | · | – | · | ·
O=C(/C=C\c1ccccc1)NCC(=O)N/N=C/c1ccc(O)cc1O | – | – | – | – | – | 104
CN(Cc1ccc2ccccc2c1)C(=O)c1ccc(C(F)(F)F)cc1 | – | – | – | – | – | –
CC(Sc1ccc(Cl)cc1)C(=O)NCc1ccc2c(c1)OCO2 (configuration not stated) | 97 | – | – | – | – | –
O=C(NNC(=S)Nc1ccc(F)c(Cl)c1)c1ccccc1Br | 107 | – | – | – | – | –
O=C(COS(=O)c1ccccc1)Nc1cc(Cl)ccc1N1CCOCC1 (configuration not stated) | 64 | – | – | – | – | –
Cc1cnc(C(=O)NC2CCSc3ccccc32)cn1 (configuration not stated) | – | – | – | – | – | –
CCOc1ccccc1CN1CCN(Cc2nc3ccccc3s2)CC1CCO (configuration not stated) | – | – | 58 | – | – | –
Cc1cc(C)c2nc(-c3ccccn3)cc(C(=O)Nc3ccc(S(=O)(=O)Nc4onc(C)c4C)cc3)c2c1 | – | 64 | – | – | – | –
CCOC(=O)C1CCCN(Cc2cccc(Oc3ccccc3)c2)C1 (configuration not stated) | – | – | – | – | – | –
Cc1ccc2nc(N3C(=O)C(O)=C(C(=O)c4ccco4)C3c3cccs3)sc2c1 (configuration not stated) | – | 52 | – | – | – | –
Oc1ccc(-c2csc(-c3c[nH]c4ccccc34)n2)c(O)c1 | – | – | – | – | · | 90
Cc1cccc(C)c1OCc1cc(C(=O)N2CC3C[C@@H]4CC2C[C@H](C3)C4)no1 | – | – | – | – | – | 107
CCCCn1c(N)c(N(C)C(=O)c2c(C)nn(-c3ccccc3)c2C)c(=O)[nH]c1=O | · | · | · | – | – | –
Cc1nnc(SCC2=C(C(=O)O)N3C(=O)C(NC(=O)COc4ccc(F)cc4)C3SC2)s1 (configuration not stated) | · | · | · | – | – | –
CCCCC(CC)CN1C(=O)/C(=C/c2ccncc2)SC1=S (configuration not stated) | – | 87 | – | – | 88 | 107
SMILES | Calb FLC | SKKanGAS inh | T cruzi inh | Mdm2 MdmX PPI | Beta cell apopt | CSC inhib
COc1ccc(C(=O)c2sc3nc(-c4ccccc4)ccc3c2N)cc1 | · | · | – | – | – | –
CCOc1ccc(N2C(N)=NC(N)=NC2(C)C)cc1 | – | 95 | – | – | – | –
O=C(Cc1cccs1)N1CCN(S(=O)(=O)c2ccc(F)c(F)c2)CC1 | · | · | · | – | – | ·
CCN(CC)CCn1c2ccccc2c2cnc(N=CN(C)C)c(C#N)c21 | – | – | – | – | – | –
CCCCCNCC(=O)Nc1cccc(C(=O)Nc2cccc(C(F)(F)F)c2)c1 | – | – | – | – | – | 93
Cc1cc(Oc2ccc(Cl)cc2)nc(-c2ccccc2O)n1 | · | 52.8 | – | – | – | –
O=C(Cn1nc(-c2ccccc2)oc1=O)OCC(=O)c1ccc(F)c(F)c1 | · | · | · | – | – | ·
C#CCOCCOCCOCCNc1nc(N2CCN(C(=O)CCCCCCCCCCNC(=O)Cn3cc(C[C@@H](C)O)nn3)CC2)nc(N2CCN(C(=O)CCCCCCCCCCNC(=O)[C@H](CCCCN)n3cc(CCCC(=O)O)nn3)CC2)n1 | · | · | · | – | – | –
NS(=O)(=O)c1cccc(NC(=O)COC(=O)c2cc(-c3ccc(Cl)cc3)nc3ccccc23)c1 | – | 91 | – | – | – | –
COC(=O)c1sc(NC(=O)c2ccc([N+](=O)[O-])o2)c(C#N)c1C | – | – | 57 | – | – | ·
COc1ccc(/C=N/NC(=O)c2c(C)nc3ccc(Br)cn23)cc1OC | – | – | – | – | – | –
CC(NC(=O)c1ccccc1)C(=O)OCn1nnc2ccccc2c1=O (configuration not stated) | · | · | · | – | – | –
CCC(=O)c1cc(F)c(N2CCN(S(=O)(=O)c3ccc(C)cc3)CC2)cc1C | – | – | 59 | – | – | –
O=C(NCc1cccnc1)c1ccc(-c2cc(Cl)ccc2Cl)o1 | – | – | 56 | – | – | –
O=C(NCc1cccnc1)Nc1cc(Cl)cc(Cl)c1 | – | 54 | – | – | – | –
Cc1ccc(C(=O)N[C@H](C(=O)Nc2ccc(N3CCOCC3)cc2)C(C)C)cc1 | · | · | · | – | · | ·
Clc1ccc(-c2cn(-c3ccc(Cl)cc3)c3[n+]2CCCCC3)cc1 | – | – | – | – | – | –
CC(=O)N1CCN(c2ccc(NC(=O)c3ccc([N+](=O)[O-])cc3Cl)cc2)CC1 | – | – | – | – | – | –
CCOC(=O)C1=C(C)NC(=O)NC1c1ccc([N+](=O)[O-])o1 (configuration not stated) | – | – | – | – | – | –
COc1ccc(C(=O)/C=C2/C(=O)Nc3ccccc32)cc1 | – | – | – | – | – | ?
Cc1cccc(S(=O)(=O)c2c(N)n(/N=C/c3ccco3)c3nc4ccccc4nc23)c1 | – | – | 57 | – | – | –
CCn1c(=O)c([N+](=O)[O-])c(NCC2CCCO2)c2ccccc21 (configuration not stated) | – | – | – | – | – | –
COc1ccc(C2C(C(C)=O)=C(O)C(=O)N2c2ccccn2)cc1 (configuration not stated) | – | – | – | – | – | –
c1ccc(-c2nc(NCc3cccnc3)c3oc4ccccc4c3n2)cc1 | – | – | 56 | – | – | –
CC(C)(C)N1C(=O)[C@H]2[C@@H](c3ccc(Br)cc3)N3C(=O)N(c4cccc(Br)c4)C(=O)[C@@]3(Cc3ccccc3)[C@H]2C1=O | – | – | 58 | – | – | –
O=C(CSc1ccc2ccccc2c1Br)Nc1cccc(S(=O)(=O)NC2=NCCCCC2)c1 | – | – | – | – | – | 91
COc1ccc(-c2n[nH]c(C)c2-c2cnn(-c3ccccc3)c2)c(O)c1 | 95 | – | – | – | – | –
